# Data taken from ChEMBL document CHEMBL1143425, “Paradoxical growth effect of caspofungin observed on biofilms and planktonic cells of five different Candida species” (2007).
# Calls of active or inactive are those of the source.
# Columns and labels:
# [1] = tested on: Candida albicans; test: Antimicrobial activity against Candida albicans BR-A4 grown as planktonic cell after 48 hrs by XTT reduction assay; type: functional
# How it was run: (§1)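 Planktonic broth microdilution followed CLSI M27-A2, with caspofungin dissolved in water. After 48 h, XTT-menadione was added to the wells and plates were kept 1 h at 35°C in the dark. Plates were then centrifuged and supernatant A490 was read. MIC was the lowest concentration giving a 50% decrease in metabolic activity versus drug-free control. Paradoxical growth was defined as ≥20% of control activity above the MIC.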
# [2] = tested on: Candida tropicalis; test: Antimicrobial activity against Candida tropicalis BR-A20 grown as biofilm after 48 hrs by XTT reduction assay; type: functional
# How it was run: (§2)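 Isolates were grown on Sabouraud agar (30°C, 24 h), then overnight in RPMI 1640 with MOPS, pH 7.0, at 35°C with shaking. Cells were washed and set to ~1 × 10^7 cells/ml, attached 1.5 h at 37°C, and grown 24 h. Biofilms were then exposed to caspofungin in 10 twofold dilutions (2–1,024 μg/ml) for 48 h at 35°C with shaking. Read-out was XTT-menadione, 1 h, 35°C, dark, A490, cell-free blank subtracted. MIC was the 50% drop in activity versus drug-free control. Tested in duplicate.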
# [3] = tested on: Candida metapsilosis; test: Antimicrobial activity against Candida metapsilosis BR-A40 grown as biofilm assessed as concentration producing paradoxical growth after 48 hrs by XTT reduction assay; type: functional
# How it was run: (§3)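 Sabouraud-grown cells were shaken overnight (18 h, 120 rpm, 35°C) in RPMI 1640 with MOPS at pH 7.0, then washed and set at ~1 × 10^7 cells/ml. Attachment lasted 1.5 h at 37°C, and growth ran 24 h before challenge. Caspofungin was added in RPMI at 2–1,024 μg/ml (10 doublings) for 48 h at 35°C with shaking. XTT-menadione was read at 490 nm after 1 h at 35°C in the dark, with blank wells subtracted. MIC was taken as 50% reduction versus drug-free wells, and PG as >50% of control above MIC. Assays were run in duplicate.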
# [4] = tested on: Candida orthopsilosis; test: Antimicrobial activity against Candida orthopsilosis BR-A33 grown as planktonic cell assessed as paradoxical growth after 48 hrs by XTT reduction assay; type: functional, organism-based
# How it was run: (§4)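 Planktonic cells were tested by CLSI M27-A2 broth microdilution with caspofungin in water, incubated 48 h. XTT-menadione was added to each well, plates were held 1 h at 35°C in the dark and centrifuged, and supernatant absorbance was read at 490 nm. MIC was defined as 50% decrease in metabolic activity versus drug-free control. PG was defined as ≥20% of control activity at concentrations above MIC.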
# [5] = tested on: Candida parapsilosis; test: Antimicrobial activity against Candida parapsilosis 22019 grown as planktonic cell after 48 hrs by XTT reduction assay; type: functional; details: Lodderomyces parapsilosis, 22019, 48 h; how it was run: as §1
# [6] = tested on: Candida parapsilosis; test: Antimicrobial activity against Candida parapsilosis 22019 grown as biofilm after 48 hrs by XTT reduction assay; type: functional; details: Lodderomyces parapsilosis, 22019, 48 h; how it was run: as §2
# [7] = tested on: Candida metapsilosis; test: Antimicrobial activity against Candida metapsilosis BR-A42 grown as biofilm assessed as concentration producing paradoxical growth after 48 hrs by XTT reduction assay; type: functional; how it was run: as §3
# [8] = tested on: Candida orthopsilosis; test: Antimicrobial activity against Candida orthopsilosis BR-A35 grown as planktonic cell assessed as paradoxical growth after 48 hrs by XTT reduction assay; type: functional, organism-based; how it was run: as §4
# [9] = tested on: Candida parapsilosis; test: Antimicrobial activity against Candida parapsilosis BR-A30 grown as planktonic cell after 48 hrs by XTT reduction assay; type: functional; details: Lodderomyces parapsilosis; how it was run: as §1
# [10] = tested on: Candida albicans; test: Antimicrobial activity against Candida albicans BR-A1 grown as planktonic cell assessed as paradoxical growth after 48 hrs by XTT reduction assay; type: functional, organism-based; how it was run: as §4
# [11] = tested on: Candida orthopsilosis; test: Antimicrobial activity against Candida orthopsilosis BR-A38 grown as biofilm assessed as paradoxical growth after 48 hrs by XTT reduction assay; type: functional, organism-based; how it was run: as §3
# [12] = tested on: Candida parapsilosis; test: Effect on morphology in Candida parapsilosis grown as biofilm assessed as inhibition of hyphae and pseudohyphae at 128 ug/ml after 48 hrs; type: functional, organism-based
# How it was run: (§5)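 Biofilms formed in RPMI 1640 wells were exposed to caspofungin for 48 h and compared with drug-free control wells. Wells were examined in the plate under an inverted light microscope at ×200 and photographed.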
# [13] = tested on: Candida tropicalis; test: Antimicrobial activity against Candida tropicalis BR-A14 grown as planktonic cell assessed as concentration producing paradoxical growth after 48 hrs by XTT reduction assay; type: functional
# How it was run: (§6)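 Planktonic broth microdilution followed CLSI M27-A2, with caspofungin dissolved in water. After 48 h, XTT-menadione was added to each well and plates were incubated 1 h at 35°C in the dark. Cells were pelleted by centrifugation and the supernatant was read at 490 nm. MIC was the lowest concentration giving a 50% drop in metabolic activity versus the drug-free control. PG was ≥20% of drug-free activity above the MIC.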
# [14] = tested on: Candida orthopsilosis; test: Antimicrobial activity against Candida orthopsilosis BR-A38 grown as biofilm after 48 hrs by XTT reduction assay; type: functional; details: Lodderomyces orthopsilosis; how it was run: as §3
# [15] = tested on: Candida tropicalis; test: Effect on morphology in Candida tropicalis grown as biofilm assessed as rounding and clumping at 8 ug/ml after 48 hrs; type: functional, organism-based
# How it was run: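 Overnight RPMI 1640 cultures (MOPS, pH 7.0) were washed and set to about 1 × 10^7 cells/ml, then attached to polystyrene wells for 1.5 h at 37°C at 75 rpm. After 24 h biofilm growth, wells were washed and given doubling caspofungin dilutions (2–1,024 μg/ml in RPMI) for 48 h at 35°C at 75 rpm. Biofilms were viewed in situ by inverted light microscopy at ×200 alongside drug-free wells.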
# [16] = tested on: Candida parapsilosis; test: Antimicrobial activity against Candida parapsilosis BR-A26 grown as planktonic cell assessed as concentration producing paradoxical growth after 48 hrs by XTT reduction assay; type: functional; how it was run: as §6
# [17] = tested on: Candida orthopsilosis; test: Antimicrobial activity against Candida orthopsilosis BR-A36 grown as planktonic cell after 48 hrs by XTT reduction assay; type: functional; details: Lodderomyces orthopsilosis; how it was run: as §4
# [18] = tested on: Candida albicans; test: Antimicrobial activity against Candida albicans BR-A7 grown as biofilm after 48 hrs by XTT reduction assay; type: functional; how it was run: as §2
# [19] = tested on: Candida orthopsilosis; test: Antimicrobial activity against Candida orthopsilosis BR-A32 grown as planktonic cell assessed as paradoxical growth after 48 hrs by XTT reduction assay; type: functional, organism-based; how it was run: as §4
# [20] = tested on: Candida metapsilosis; test: Antimicrobial activity against Candida metapsilosis BR-A44 grown as planktonic cell after 48 hrs by XTT reduction assay; type: functional; details: Lodderomyces metapsilosis; how it was run: as §4
# [21] = tested on: Candida parapsilosis; test: Effect on morphology in Candida parapsilosis grown as planktonic cells assessed as inhibition of hyphae and pseudohyphae at 16 ug/ml after 48 hrs; type: functional, organism-based
# How it was run: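 Cells were taken from caspofungin-containing and drug-free wells of the planktonic broth microdilution test after 48 h. They were examined by light microscopy at ×400.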
# [22] = tested on: Candida parapsilosis; test: Effect on morphology in Candida parapsilosis grown as biofilm assessed as rounding and clumping at 128 ug/ml after 48 hrs; type: functional, organism-based; how it was run: as §5
# [23] = tested on: Candida parapsilosis; test: Antimicrobial activity against Candida parapsilosis BR-A27 grown as biofilm assessed as paradoxical growth after 48 hrs by XTT reduction assay; type: functional, organism-based
# How it was run: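 Clinical isolates were grown overnight (18 h, 35°C, 120 rpm) in RPMI 1640 with MOPS, pH 7.0, then washed and set to ~1 × 10^7 cells/ml. Cells attached for 1.5 h at 37°C, 75 rpm, then biofilms grew 24 h. Caspofungin was given as doubling dilutions of 2–1,024 μg/ml for 48 h at 35°C, 75 rpm. Read-out was XTT-menadione in PBS, 1 h at 35°C in the dark, A490, cell-free blank subtracted. MIC was a 50% drop in activity versus drug-free; PG was >50% of control above MIC. Run in duplicate.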
# [24] = tested on: Candida metapsilosis; test: Antimicrobial activity against Candida metapsilosis BR-A40 grown as planktonic cell after 48 hrs by XTT reduction assay; type: functional; details: Lodderomyces metapsilosis; how it was run: as §4
compound,measurement,setting,value
CC[C@H](C)C[C@H](C)CCCCCCCCC(=O)N[C@H]1C[C@@H](O)[C@@H](NCCN)NC(=O)[C@@H]2[C@@H](O)CCN2C(=O)[C@H]([C@H](O)CCN)NC(=O)[C@H]([C@H](O)[C@@H](O)c2ccc(O)cc2)NC(=O)[C@@H]2C[C@@H](O)CN2C(=O)[C@H]([C@@H](C)O)NC1=O [CASPOFUNGIN],MIC,[1],0.5 µg/mL
same,MIC,[2],2 µg/mL
same,Activity,[3],16 µg/mL
same,Activity,[4],inactive
same,MIC,[5],2 µg/mL
same,MIC,[6],2 µg/mL
same,Activity,[7],32 µg/mL
same,Activity,[8],inactive
same,MIC,[9],2 µg/mL
same,Activity,[10],Active
same,Activity,[11],Active
same,Activity,[12],Active
same,Activity,[13],8 µg/mL
same,MIC,[14],512 µg/mL
same,Activity,[15],Active
same,Activity,[16],16 µg/mL
same,MIC,[17],1 µg/mL
same,MIC,[18],2 µg/mL
same,Activity,[19],inactive
same,MIC,[20],2 µg/mL
same,Activity,[21],Active
same,Activity,[22],Active
same,Activity,[23],Active
same,MIC,[24],1 µg/mL
